ChEMBL document CHEMBL1124865, “Synthesis and biological evaluation of a series of parenteral 3'-quaternary ammonium cephalosporins” (J Med Chem, 1990)
Values after ≈ are worked out from the molar mass of the structure shown.

Columns and labels:
[1] = Terminal half life in dogs at the dose of 60 mg/kg.; assay type: ADME, organism-based, Canis lupus familiaris; set-up: dose 60 mg/kg; conditions: dog, in vivo
Procedure, shortened: (§1)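 Overnight-fasted female mongrel dogs with a Foley bladder catheter; bolus into the cephalic vein. Plasma and urine collected before dosing and over 24 h after. Antibacterial activity measured by microbiological assay.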

Canis familiaris = test: Percent of dose in dogs urine at the dose of 60 mg/kg.; assay type: functional, Canis lupus familiaris; procedure, shortened: as §1
Enterobacter cloacae [2] = test: (§2) Antibacterial activity against Enterobacter cloacae 265A; assay type: functional
Escherichia coli [3] = test: Antibacterial activity against Escherichia coli EC14; assay type: functional
Enterobacter cloacae [4] = test: Antibacterial activity against Enterobacter cloacae EB5; assay type: functional
Escherichia coli [5] = test: Antibacterial activity against Escherichia coli TEM; assay type: functional
Cavia porcellus [6] = organism: Cavia porcellus; test: In vitro relative anticholinergic potential in isolated guinea pig trachea; assay type: functional
Procedure, shortened: (§3)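 Guinea pig trachea in Krebs' solution at 37.5 °C, 95% O2/5% CO2, pH 7.4, 2 g resting tension. Cumulative carbachol log dose-response curve (3-fold steps) run before and 30 min after adding antagonist at 1 mM. […] Tukey test on log2 dose ratios.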

Cavia porcellus [7] = organism: Cavia porcellus; test: In vitro relative anticholinergic activity in isolated guinea pig trachea; assay type: functional; conditions: read-out: pA2 (converted); procedure, shortened: as §3
Klebsiella pneumoniae [8] = test: microbe, parasite or virus in culture; assay type: functional; conditions: Klebsiella pneumoniae; read-out: MIC
Klebsiella pneumoniae [9] = test: Antibacterial activity against Klebsiella pneumoniae X26; assay type: functional
Pseudomonas aeruginosa [10] = test: (§4) In vivo efficacy against Pseudomonas aeruginosa infected mice treated at 1 hr and 5 hr post infection; assay type: functional; conditions: Pseudomonas aeruginosa; read-out: ED50
Staphylococcus aureus [11] = test: (§5) In vivo efficacy against Staphylococcus aureus infected mice treated at 1 hr and 5 hr post infection; assay type: functional; conditions: Staphylococcus aureus; read-out: ED50
Escherichia coli [12] = test: (§6) In vivo efficacy against Escherichia coli infected mice treated at 1 hr and 5 hr post infection; assay type: functional; conditions: Escherichia coli; read-out: ED50
Escherichia coli [13] = test: In vivo efficacy against Escherichia coli infections in mice; assay type: functional; conditions: Escherichia coli; read-out: MIC
Pseudomonas aeruginosa [14] = test: In vivo efficacy against Pseudomonas aeruginosa infections in mice; assay type: functional; conditions: Pseudomonas aeruginosa; read-out: MIC
Staphylococcus aureus [15] = test: In vivo efficacy against Staphylococcus aureus infections in mice; assay type: functional; conditions: Staphylococcus aureus; read-out: MIC
Pseudomonas aeruginosa [16] = test: Antibacterial activity against Pseudomonas aeruginosa X528; assay type: functional
Pseudomonas aeruginosa [17] = test: Antibacterial activity against Pseudomonas aeruginosa PS18; assay type: functional
Staphylococcus aureus [18] = test: Antibacterial activity against penicillin G resistance Staphylococcus aureus; assay type: functional
Staphylococcus aureus [19] = test: Antibacterial activity against penicillin G susceptible Staphylococcus aureus; assay type: functional
Streptococcus pneumoniae = test: Antibacterial activity against Streptococcus pneumoniae; assay type: functional
Serratia marcescens = test: Antibacterial activity against Serratia marcescens SE3; assay type: functional
Streptococcus pyogenes = test: Antibacterial activity against Streptococcus pyogenes; assay type: functional
Enterococcus faecium = test: Antibacterial activity against Enterococcus faecium; assay type: functional; conditions: Enterococcus faecium; read-out: MIC
[20] = In vitro dose required for anticholinergic activity in isolated guinea pig trachea; assay type: functional
Mus musculus [21] = test: as §6; assay type: functional
Procedure, shortened: (§7)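 Mice given lethal experimental infections, with treatment at 1 and 5 h postinfection; ED50 expressed as mg/kg × 2.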

Mus musculus [22] = test: as §4; assay type: functional; procedure, shortened: as §7
Mus musculus [23] = test: as §5; assay type: functional; procedure, shortened: as §7
Bacteria = test: as §2
[24] = Terminal half life in Rhesus monkeys at the dose of 30 mg/kg.; assay type: ADME, organism-based, Macaca mulatta; set-up: dose 30 mg/kg; conditions: rhesus monkey, in vivo
Procedure, shortened: (§8)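 Male rhesus monkeys dosed intravenously at 30 mg/kg. Plasma sampled from 0.08–0.1 h up to 6–8 h; urine collected over 0–6/8 and 6/8–24 h. Samples measured by microbiological assay.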

Monkey = test: Percent of dose in Rhesus monkeys urine at the dose of 30 mg/kg.; assay type: functional, Cercopithecidae; procedure, shortened: as §8
[25] = Enterobacter cloacae, read-out: MIC
[26] = Escherichia coli, read-out: MIC
[27] = Klebsiella pneumoniae, read-out: MIC
[28] = Pseudomonas aeruginosa, read-out: MIC
[29] = Staphylococcus aureus, read-out: MIC
[30] = Streptococcus pneumoniae, read-out: MIC
[31] = Serratia marcescens, read-out: MIC
[32] = Streptococcus pyogenes, read-out: MIC

| SMILES | MIC (Enterobacter cloacae [2]; [25]) | MIC (Escherichia coli [3]; [26]) | MIC (Enterobacter cloacae [4]; [25]) | MIC (Escherichia coli [5]; [26]) | RAP (Cavia porcellus [6]) | MIC (Klebsiella pneumoniae [8]) | MIC (Klebsiella pneumoniae [9]; [27]) | MIC (Pseudomonas aeruginosa [16]; [28]) | MIC (Pseudomonas aeruginosa [17]; [28]) | MIC (Staphylococcus aureus [18]; [29]) | MIC (Staphylococcus aureus [19]; [29]) | MIC (Streptococcus pneumoniae; [30]) | MIC (Serratia marcescens; [31]) | MIC (Streptococcus pyogenes; [32]) | MIC (Enterococcus faecium) | Dose ratio [20] | also measured |
| --- | --- | --- | --- | --- | --- | --- | --- | --- | --- | --- | --- | --- | --- | --- | --- | --- | --- |
| CO/N=C(\C(=O)N[C@@H]1C(=O)N2C(C(=O)[O-])=C(C[n+]3ccccc3)CS[C@H]12)c1csc(N)n1 | 2 µg/mL (≈ 4.21 µM) | 0.03 µg/mL (≈ 0.0632 µM) | 0.06 µg/mL (≈ 0.126 µM) | 0.03 µg/mL (≈ 0.0632 µM) | 9 | 4 µg/mL (≈ 8.43 µM) | 0.03 µg/mL (≈ 0.0632 µM) | 2 µg/mL (≈ 4.21 µM) | 4 µg/mL (≈ 8.43 µM) | 2 µg/mL (≈ 4.21 µM) | 1 µg/mL (≈ 2.11 µM) | 0.03 µg/mL (≈ 0.0632 µM) | 0.25 µg/mL (≈ 0.527 µM) | 0.03 µg/mL (≈ 0.0632 µM) | > 128 µg/mL | 3.04 | half-life [1]: 1.67 h; Percent of dose recovered in urine (Canis familiaris): 94%; Kb (Cavia porcellus [7]): 490 µM; ED50 (Pseudomonas aeruginosa [10]): 14.4 mg/kg; ED50 (Staphylococcus aureus [11]): 0.8 mg/kg; ED50 (Escherichia coli [12]): 0.07 mg/kg; MIC (Escherichia coli [13]): 0.06 µg/mL (≈ 0.126 µM); MIC (Pseudomonas aeruginosa [14]): 16 µg/mL (≈ 33.7 µM); MIC (Staphylococcus aureus [15]): 1 µg/mL (≈ 2.11 µM) |
| CO/N=C(\C(=O)N[C@@H]1C(=O)N2C(C(=O)[O-])=C(C[n+]3cccc(CC(=O)O)c3)CS[C@H]12)c1csc(N)n1 (stereo in doubt; 6) |  |  |  |  |  |  |  |  |  |  |  |  |  |  |  |  | MIC (Enterobacter cloacae [2]): >128 µg/mL; MIC (Escherichia coli [3]): 0.015 µg/mL (≈ 0.0282 µM); MIC (Enterobacter cloacae [4]): 0.5 µg/mL (≈ 0.939 µM); MIC (Escherichia coli [5]): 0.03 µg/mL (≈ 0.0563 µM); MIC (Klebsiella pneumoniae [9]): 0.015 µg/mL (≈ 0.0282 µM); ED50 (Mus musculus [21]): 0.13 mg/kg; ED50 (Mus musculus [22]): > 50 mg/kg; ED50 (Mus musculus [23]): 7.8 mg/kg; MIC (Pseudomonas aeruginosa [16]): 8 µg/mL (≈ 15 µM); MIC (Pseudomonas aeruginosa [17]): 32 µg/mL (≈ 60.1 µM); MIC (Staphylococcus aureus [18]): 4 µg/mL (≈ 7.51 µM); MIC (Staphylococcus aureus [19]): 4 µg/mL (≈ 7.51 µM); MIC (Streptococcus pneumoniae): 0.015 µg/mL (≈ 0.0282 µM); MIC (Serratia marcescens): 0.25 µg/mL (≈ 0.469 µM); MIC (Streptococcus pyogenes): 0.015 µg/mL (≈ 0.0282 µM) |
| CO/N=C(\C(=O)N[C@@H]1C(=O)N2C(C(=O)[O-])=C(C[n+]3cccc(CC(=O)O)c3)CS[C@H]12)c1csc(N)n1 (stereo in doubt; 17) |  |  |  |  |  |  |  |  |  |  |  |  |  |  |  |  | MIC (Bacteria): 32 µg/mL (≈ 60.1 µM) |
| CO/N=C(\C(=O)N[C@@H]1C(=O)N2C(C(=O)[O-])=C(C[n+]3cccc4c3CCC4)CS[C@H]12)c1csc(N)n1 [CEFPIROME] | 0.5 µg/mL (≈ 0.972 µM) | 0.015 µg/mL (≈ 0.0291 µM) | 0.06 µg/mL (≈ 0.117 µM) | 0.03 µg/mL (≈ 0.0583 µM) | 4 | 4 µg/mL (≈ 7.77 µM) | 0.015 µg/mL (≈ 0.0291 µM) | 2 µg/mL (≈ 3.89 µM) | 8 µg/mL (≈ 15.5 µM) | 1 µg/mL (≈ 1.94 µM) | 1 µg/mL (≈ 1.94 µM) | 0.015 µg/mL (≈ 0.0291 µM) | 0.125 µg/mL (≈ 0.243 µM) | 0.008 µg/mL (≈ 0.0155 µM) | 8 µg/mL (≈ 15.5 µM) | 1.76 | half-life [24]: 1.13 h; Dose (Monkey): 61% |
